FLuc inh counter: Photinus pyralis luciferase inhibition counter-screen; P08659; ATPLite firefly luciferase biochemical luminescence, 10 min; inhibition, % at 10 µM; actives 1.5% (n = 200,000);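 active = inhibition above about 50% when tested at 10 µM, limit read from the data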
APP 5'UTR act: APP 5'UTR luciferase reporter activation. AID 1276. SH-SY5Y APP 5'UTR luciferase reporter, luminescence; zero percent = DMSO vehicle wells. actives 1% (n = 190,000). activation, % at 2 µM;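 active = activation above a set limit, based on mean plus 3 SD of controls, cut at about 140% in these data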
FLuc act counter: firefly luciferase counter-screen for stimulation assays. P08659. ATPlite luciferase biochemical, luminescence, 10 min; 0 = ATP-free wells, 1 = DMSO control. activation factor at 10 µM. 200,000 tested, under 10 active;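 active = luciferase activation factor, scaled between plate controls, of at least 2 with compound at 10 µM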
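System: Luciferase/luciferin detection reagent, cell-free biochemical luciferase assay | Medium: PBS buffer for ATP | Dosing: Test compounds dosed from 2 mM stocks in 100% DMSO | Timing: 10 min at ambient temperature | Signal: Luminescence measurement of luciferase light output | Evaluation: Luciferase activation, seen as luminescence increase over controls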
NF-kB neuron act: compounds increasing NF-kB expression in human neuronal cells. NF-kB reporter expression; active compounds read high. fold change at 12.5 µM. actives 1.6% (n = 190,000). AID 1239; in the data active = fold change above about 3.3
Rad51 HR inh: Rad51 (human) homologous recombination inhibition; Q06609; hRad51 DNA strand exchange, fluorescence dequenching; actives 0.085% (n = 200,000); inhibition, % at 10 µM;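 active = inhibition above 40% at the single screening dose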;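 note: 0% = DMSO control wells and 100% = blanks with heterologous ssDNA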
Target sequence (Q06609 whole entry, looked up): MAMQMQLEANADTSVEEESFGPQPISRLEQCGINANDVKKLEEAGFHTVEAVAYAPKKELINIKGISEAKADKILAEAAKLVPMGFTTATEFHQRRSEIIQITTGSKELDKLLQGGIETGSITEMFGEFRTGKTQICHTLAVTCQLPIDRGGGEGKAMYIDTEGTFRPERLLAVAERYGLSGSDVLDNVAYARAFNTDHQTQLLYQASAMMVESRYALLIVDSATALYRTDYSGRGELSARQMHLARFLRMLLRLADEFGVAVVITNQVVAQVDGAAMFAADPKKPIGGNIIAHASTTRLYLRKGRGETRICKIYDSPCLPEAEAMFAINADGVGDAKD
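Test system – preformed human Rad51 ssDNA filaments · Reagent – Donor/quencher-labelled 47-bp dsDNA substrate · Incubation – 37 °C 15-min filament assembly, 30-min compound preincubation, 15-min exchange · Signal – FRET fluorescence dequenching, excitation 485 nm, emission 520 nm · Read-out – percent inhibition from fluorescence, normalised to plate control and blank means · Benchmarks – plate control and blank wells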
STAT1 act: STAT1 signaling activation; NIH 3T3 STAT1-luciferase reporter, IFN-gamma, luminescence; 100% = IFN-gamma alone, no compound; activation (% of control), % at 5.5 µM; actives 2.6% (n = 200,000); AID 932;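 active = activation above the screen-wide mean activation plus 3 SD, cut at about 130% in these data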;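 note: raw ratio to IFN-gamma control signal so 100% means no change and 0% no light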
STAT1 act conf: confirmation of STAT1 signaling activators | shares compounds with STAT1 act | NIH 3T3 STAT1-luciferase reporter, IFN-gamma potentiation, luminescence; 100% = IFN-gamma EC80 alone, no compound | activation (% of control), % at 5.7 µM | actives 97% (n = 1,200);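 active = activation above a set limit carried over from the earlier primary STAT1 screen, cut at about 140% in these data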;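 note: simple ratio to median IFN-gamma plus DMSO wells so 0% means no light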
NFkB act: NF-kappaB activation in STAT1 activator counter-screen | shares compounds with STAT1 act | HEK293T NF-kB luciferase reporter, TNF-alpha stimulated, luminescence; 100% = TNF-alpha with vehicle only | activation (% of control), % at 5.7 µM | actives 43% (n = 1,200);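 active = activation above the mean of solvent-only control wells plus 3 SD, set per campaign, cut at about 130% in these data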;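 note: TNF-alpha given at a submaximal dose yielding about 80% of full reporter signal; values are well signal over median control so 100% means no change and 0% no light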
STAT3 act STAT1c: counter-screen for STAT1 activators: human STAT3 activation; shares compounds with STAT1 act; U3A cells STAT3-luciferase reporter, IL-6, luminescence; cells lack STAT1; 100 = IL-6 alone, no compound effect; activation (% of control), % at 5.7 µM; AID 1316; actives 46% (n = 1,200);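 active = activation above the solvent-only control well mean plus 3 SD, set per plate batch, cut at about 110% in these data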;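 note: 0% = no luminescence and 100% = median IL-6 plus DMSO wells; higher means more STAT3 reporter activation so hits are non-selective activators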
Active calls of the source: *; nt = no result given. In the library only some 3.9% were active in any assay of this set; here they are far more common.

SMILES	FLuc inh counter	APP 5'UTR act	FLuc act counter	NF-kB neuron act	Rad51 HR inh	STAT1 act	STAT1 act conf	NFkB act	STAT3 act STAT1c
Cc1cc(C)n(-c2nc(NC(C)(C)C)nc(NC(C)(C)C)n2)n1	-3	5	1	1.5	3	94	nt	nt	nt
CC(C)C(=O)Nc1ccc(C(=O)NNC(=S)NC(=O)c2ccco2)cc1	nt	nt	nt	nt	-28	nt	nt	nt	nt
Cn1c(-c2cc3ccccc3oc2=O)nc2ccccc21	nt	nt	nt	nt	-11	nt	nt	nt	nt
CCc1ccc(NC(=O)c2ccc3ncsc3c2)cc1	45	152*	0.6	6.4*	nt	162*	203*	138*	105
COc1ccc(NC(=O)N/C=C/c2ccccc2)cc1	6	113	0.9	1.2	-1	156*	168*	142*	105
O=C(O)c1nn(CCSc2ccccc2F)c(=O)c2ccccc12	nt	nt	nt	nt	-23	nt	nt	nt	nt
CCOC(=O)c1sc2nc(NC(=O)C(C)(C)C)sc2c1C	18	126	0.8	0.9	nt	157*	202*	134*	102
O=C(/C=C/Nc1ccc(F)cc1)c1ccc(Br)cc1	39	135	0.6	nt	nt	172*	218*	132	104
Cc1cc(C)n(-c2nnc(NC34CC5CC(CC(C5)C3)C4)nn2)n1	66*	134	0.3	2.5	-35	162*	182*	145*	159*
OC(c1ccccn1)(c1ccccn1)c1ccccn1	5	3	0.9	1	nt	94	nt	nt	nt
C=CCSC1=N/C(=C\c2cc(OCC)c(OC(C)=O)c([N+](=O)[O-])c2)C(=O)S1	1	1	1	1.6	3	96	nt	nt	nt
Cc1ccc2nc(SCn3nnc4ccccc4c3=O)[nH]c2c1	12	175*	0.9	3.8*	0	163*	180*	120	129*
O=C(Nc1nccs1)c1ccc(-c2ccccc2Cl)o1	46	156*	0.5	2.7	2	152*	178*	136*	107
Cc1cc(NCCN2CCOCC2)n2ncc(-c3ccccc3)c2n1	12	42	0.9	3	12	165*	219*	146*	152*
O=C(c1cccnc1)N1CCN(c2ccc3ccccc3n2)CC1	-2	18	1	1.1	1	90	nt	nt	nt
CCCCNC(=S)Nc1ccc(-c2nc3ccc(C)cc3s2)cc1	48	180*	0.5	11*	nt	151*	210*	143*	100
CC(=O)Nc1nc2ccc(C(=O)NC3CCCCC3)cc2s1	0	-3	1	1.3	-3	98	nt	nt	nt
O=C(/C=C/Nc1ccccc1F)c1ccc(Br)cc1	80*	224*	0.2	8.8*	7	182*	239*	111	107
O=C(Nc1ccc2c(c1)CCC2)c1cccs1	40	92	0.6	6.2*	-4	157*	198*	136*	104
COc1ncccc1-c1nnn(-c2ccc(F)cc2)n1	51*	106	0.5	3.8*	5	155*	194*	132	112*
Cn1c(O)c(C=Nc2ccc(Br)cc2)sc1=O	0	165*	1	1.9	0	160*	189*	136*	99
Cc1ccc2nc(-c3ccc(NC(=O)c4ccco4)cc3)[nH]c2c1	28	113	0.7	2.8	-1	160*	187*	136*	105
O=C(COc1ccc(OCc2ccccc2)cc1)NN=C1CCCC1	12	12	0.9	1	15	111	nt	nt	nt
Cc1ccc(C(=O)NCC(=O)OCc2csc(-c3ccccc3)n2)cc1	0	4	1	1.2	-4	103	nt	nt	nt
NC(N)=Nc1nc(C2COc3ccccc3O2)cs1 (stereo not drawn)	24	166*	0.8	5*	2	164*	202*	132	105
SMILES	FLuc inh counter	APP 5'UTR act	FLuc act counter	NF-kB neuron act	Rad51 HR inh	STAT1 act	STAT1 act conf	NFkB act	STAT3 act STAT1c
Cc1ccc(NN2C(=O)C=C(c3ccccc3)C2=O)cc1	0	-11	1	1.5	-15	103	nt	nt	nt
N#C/C(=C/c1ccc(N2CCOCC2)o1)C(=O)Nc1ccccc1	55*	162*	0.4	4.4*	nt	160*	195*	130	98
COc1ccccc1-c1nn2c(-c3ccco3)nnc2s1	27	44	0.7	1.4	0	172*	192*	138*	108
Cc1nonc1CN(C)C(=O)CC1C(=O)NCCN1Cc1cccc(C(F)(F)F)c1 (stereo not drawn)	-4	2	1	1.2	5	102	nt	nt	nt
Cc1ccc2nc(-c3ccc(NC(=S)NCCC(C)C)cc3)sc2c1	nt	134	nt	nt	0	127	nt	nt	nt
O=C(NCCc1ccccc1)c1n[nH]c2ccccc12	33	88	0.7	3.4*	nt	164*	184*	130	104
CCCn1c(=N)n(CC(=O)c2cccs2)c2ccccc21	-7	-13	1.1	1.2	3	103	nt	nt	nt
CC(=O)[C@@]1(O)C(C)CC2C3C=C(C)C4=Cc5c(cnn5-c5ccccc5)C[C@]4(C)C3C(O)C[C@@]21C (stereo partly drawn)	nt	nt	nt	nt	-3	nt	nt	nt	nt
CC(/C=N/NC(=O)CSc1n[nH]c(=O)[nH]c1=O)=C\c1ccccc1	nt	nt	nt	nt	19	nt	nt	nt	nt
COc1ccc(C)cc1NC(=O)C(c1ccccc1)N1CCNC(=O)C1 (stereo not drawn)	-3	9	1	1.2	1	98	nt	nt	nt
Cc1[nH]n(-c2ccccc2)c(=O)c1C=NCc1ccco1	28	50	0.7	3.8*	-4	157*	186*	133	118*
CCOC(=O)c1sc(C)c2c1NC(C)(c1ccccc1)NC2=O (stereo not drawn)	-11	-6	1.1	0.94	7	93	nt	nt	nt
COc1cccc(N2[C@@H](CC(C)=O)c3ccc(/C=C/C(C)=O)cc3S2(=O)=O)c1	nt	nt	nt	nt	-2	nt	nt	nt	nt
Cn1c(SCC(=O)c2ccccc2)nnc1-c1cccs1	nt	nt	nt	nt	-12	nt	nt	nt	nt
CC1CCc2ccccc2N1C(=N)N(C)C (stereo not drawn)	-2	-1	1	1.1	5	104	nt	nt	nt
